Assay results reported in ChEMBL document CHEMBL1154639, “Application of Huisgen (3+2) cycloaddition reaction: synthesis of 1-(2,3-dihydrobenzofuran-2-yl-methyl [1,2,3]-triazoles and their antitubercular evaluations” (2010).
In brackets after ≈: the same amount, converted by molar mass.

System: Mycobacterium tuberculosis
Test: Antitubercular activity against Mycobacterium tuberculosis H37Rv after 30 days by agar microdilution method
Type: functional
Summary of the method: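 M. tuberculosis H37Rv grown on L-J medium, harvested into 0.85% saline with 0.05% Tween-80. Compounds from a 1 mg/mL DMSO stock, two-fold dilutions in Middlebrook 7H10 agar slants with OADC. Slants preincubated 24 h at 37 °C, then streaked with 5 × 10^4 bacilli per tube and held at 37 °C. Growth read at 30 days against drug-free controls; MIC determined.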

Row | Structure (SMILES) | MIC [µg/mL]
1 | Cc1ccc(C)c2c1CC(CN=[N+]=[N-])O2 (stereo not given) | > 12.5
2 | CCCCCc1cn(CC2Cc3cc(C#N)ccc3O2)nn1 (stereo not given) | > 12.5
3 | O=Cc1ccc2c(c1)CC(Cn1cc(-c3ccccc3)nn1)O2 (stereo not given) | > 12.5
4 | O=Cc1ccc2c(c1)CC(Cn1cc(Cc3ccccc3)nn1)O2 (stereo not given) | > 12.5
5 | Cc1ccc(C)c2c1CC(Cn1cc(Cc3ccccc3)nn1)O2 (stereo not given) | > 12.5
6 | [N-]=[N+]=NCC1Cc2cc(C=O)ccc2O1 (stereo not given) | > 12.5
7 | CCCCCC(O)c1cn(CC2Cc3c(C)ccc(C)c3O2)nn1 (stereo not given) | > 12.5
8 | N#Cc1ccc2c(c1)CC(Cn1cc(CCO)nn1)O2 (stereo not given) | > 12.5
9 | N#Cc1ccc2c(c1)CC(Cn1cc(Cc3ccccc3)nn1)O2 (stereo not given) | > 12.5
10 | N#Cc1ccc2c(c1)CC(Cn1cc(-c3ccccc3)nn1)O2 (stereo not given) | > 12.5
11 | OCc1cn(CC2Cc3c(ccc4ccccc34)O2)nn1 (stereo not given) | > 12.5
12 | OCCc1cn(CC2Cc3c(ccc4ccccc34)O2)nn1 (stereo not given) | > 12.5
13 | N#Cc1ccc2c(c1)CC(CN=[N+]=[N-])O2 (stereo not given) | > 12.5
14 | Cc1ccc(C)c2c1CC(Cn1cc(-c3ccccc3)nn1)O2 (stereo not given) | > 12.5
15 | CCCCCc1cn(CC2Cc3cc(C=O)ccc3O2)nn1 (stereo not given) | 12.5 (≈ 41.8 µM)
16 | CCCCCCc1cn(CC2Cc3cc(C#N)ccc3O2)nn1 (stereo not given) | > 12.5
17 | c1ccc(-c2cn(CC3Cc4c(ccc5ccccc45)O3)nn2)cc1 (stereo not given) | > 12.5
18 | Cc1ccc(C)c2c1CC(Cn1cc(CO)nn1)O2 (stereo not given) | 12.5 (≈ 48.2 µM)
19 | O=Cc1ccc2c(c1)CC(Cn1cc(CO)nn1)O2 (stereo not given) | > 12.5
20 | CCCCCc1cn(CC2Cc3c(C)ccc(C)c3O2)nn1 (stereo not given) | > 12.5
21 | [N-]=[N+]=NCC1Cc2c(ccc3ccccc23)O1 (stereo not given) | 3.12 (≈ 13.9 µM)
22 | N#Cc1ccc2c(c1)CC(Cn1cc(CO)nn1)O2 (stereo not given) | > 25
23 | c1ccc(Cc2cn(CC3Cc4c(ccc5ccccc45)O3)nn2)cc1 (stereo not given) | > 12.5
24 | CC[C@@H](CO)NCCN[C@@H](CC)CO [ETHAMBUTOL] | 3.25 (≈ 15.9 µM)
25 | Cc1ccc(C)c2c1CC(Cn1cc(CCO)nn1)O2 (stereo not given) | > 12.5
26 | CCCCCCc1cn(CC2Cc3cc(C=O)ccc3O2)nn1 (stereo not given) | 6.25 (≈ 19.9 µM)
27 | NNC(=O)c1ccncc1 [ISONIAZID] | 0.75 (≈ 5.47 µM)
28 | CCCCCc1cn(CC2Cc3c(ccc4ccccc34)O2)nn1 (stereo not given) | 12.5 (≈ 38.9 µM)
29 | CCCCCC(O)c1cn(CC2Cc3cc(C#N)ccc3O2)nn1 (stereo not given) | > 25
30 | CCCCCCc1cn(CC2Cc3c(C)ccc(C)c3O2)nn1 (stereo not given) | > 12.5
